Reference: ChEMBL document CHEMBL5338759, “N-Phenyl-1-(phenylsulfonyl)-1H-1,2,4-triazol-3-amine as a New Class of HIV-1 Non-nucleoside Reverse Transcriptase Inhibitor” (J Med Chem, 2023)

What was measured:
[1] = Cmax in BALB/c mouse brain at 250 mg/kg, IG measured at 0.5 to 24 hrs by HPLC-MS analysis; type: ADME, organism-based; design: time 0.5-24 hrs, dose 250 mg/kg, route ig; conditions: po
How it was run: (§1)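 Mice averaging 20 g (24 animals) were fasted 1 h before and 1 h after dosing. They received 250 mg/kg as 0.5 ml suspension in 1% CMC, 0.05% Tween 80 by intragastric intubation. Blood and brain were taken after decapitation at 0.5, 1, 2, 3, 5, 8 and 24 h (3 per time point). Plasma was frozen at -20°C and brain at -120 °C. Quantification was by UPLC-HRMS (ESI+, EIC m/z 476.0691) against plasma-matrix standards. Parameters were derived by noncompartmental analysis; LLOQ 5 ng/ml, with values below it set to 2.5.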

[2] = Tmax in BALB/c mouse brain at 250 mg/kg, IG measured at 0.5 to 24 hrs by HPLC-MS analysis; type: ADME, organism-based; conditions: po, time 0.5-24 hrs; how it was run: as §1
[3] = Selectivity ratio of IC50 for antiviral activity against wild type HIV1 IIIB infected in human TZM-bl cells to IC50 for antiviral activity against HIV1 harboring A17 mutant infected in human TZM-bl cells; type: toxicity, cell-based; conditions: human immunodeficiency virus 1
How it was run: (§2)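 TZM-bl cells (2x10⁵/mL) with 15 µg/mL DEAE-dextran were infected with HIV-1 IIIB, A17 (K103N/Y181C) IIIB variant, or NL4-3-based NNRTI-resistant mutants. Compound was present at 0.05–500 nM (DMSO held constant, 0.005% or 0.05%) for 48 hr at 37°C, 5% CO₂.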

[4] = Subacute toxicity in BALB/c mouse assessed as effect on lung weight at 25 to 250 mg/kg, IG measured daily for 30 days; type: organism-based; conditions: in vivo, po, 720 h, dose 25-250 mg/kg, time 30 day
[5] = Subacute toxicity in BALB/c mouse assessed as pathological change in spleen at 25 to 250 mg/kg, IG measured daily for 30 days by H and E staining based histological analysis; type: organism-based; conditions: in vivo, po, 720 h, dose 25-250 mg/kg, time 30 day
How it was run: (§3)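 Male Balb/C mice (17 per group) received 25 or 250 mg/kg intragastrically in 1% starch gel once daily for 30 days, against starch gel controls. Internal organs were examined macroscopically after the study. Sections were paraffin-embedded and stained with hematoxylin and eosin.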

[6] = Subacute toxicity in BALB/c mouse assessed as reduction in reticulocytes count at 25 to 250 mg/kg, IG measured daily for 30 days; type: organism-based; conditions: in vivo, po, 720 h, dose 25-250 mg/kg, time 30 day
[7] = Subacute toxicity in BALB/c mouse assessed as body weight gain at 25 to 250 mg/kg, IG measured daily for 30 days; type: organism-based; conditions: in vivo, po, 720 h, dose 25-250 mg/kg, time 30 day
How it was run: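 Male Balb/C mice (17 per group, initial weight 20.9 ± 0.8 g) were dosed intragastrically once daily for 30 days at 25 or 250 mg/kg. Doses were given as 2.5 or 25 mg/ml suspensions in 1% starch gel at 0.2 ml per 20 g; controls received starch gel alone. Weight, coat, mucous membranes and excretion were recorded throughout.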

[8] = Half life in BALB/c mouse brain at 250 mg/kg, IG measured at 0.5 to 24 hrs by HPLC-MS analysis; type: ADME, organism-based; conditions: in vivo, po, time 0.5-24 hrs; how it was run: as §1
[9] = Safety index, ratio of TC10 for neurotoxicity in mouse primary neurons assessed as loss of MAP-2 intensity to EC50 for antiviral activity against wild type HIV1 IIIB infected in human TZM-bl cells; type: toxicity, cell-based
How it was run: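 Primary neuronal cultures from cortex/hippocampus of E16 CD1 mouse embryos (>95% neurons). Cells were then methanol:acetic acid-fixed and MAP-2 stained, and intensity was image-quantified. S-index = TC10/(100×EC50 vs HIV-1 IIIB in TZM-bl).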

[10] = Subacute toxicity in BALB/c mouse assessed as reduction in aminotransferases level at 25 to 250 mg/kg, IG measured daily for 30 days; type: organism-based; conditions: in vivo, po, 720 h, dose 25-250 mg/kg, time 30 day
How it was run: (§4)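 Dosing was daily intragastric 25 or 250 mg/kg in 1% starch gel (0.2 ml/20 g) for 30 days in male Balb/C mice, 17 per group, with starch gel controls. After the final dose, mice were fasted for 2 h with water available, then bled. Serum was clotted for 30 min at room temperature and centrifuged at 3500 rpm. Total protein, urea, creatinine, AST, ALT and alkaline phosphatase were assayed and compared by Mann-Whitney with Holm-Šídák, p < 0.05.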

[11] = Subacute toxicity in BALB/c mouse assessed as reduction in urea level at 25 to 250 mg/kg, IG measured daily for 30 days; type: organism-based; conditions: in vivo, po, 720 h, dose 25-250 mg/kg, time 30 day; how it was run: as §4
[12] = Subacute toxicity in BALB/c mouse assessed as pathological change in kidney at 25 to 250 mg/kg, IG measured daily for 30 days by H and E staining based histological analysis; type: organism-based; conditions: in vivo, po, 720 h, dose 25-250 mg/kg, time 30 day; how it was run: as §3
[13] = Acute toxicity in BALB/c mouse assessed as body weight gain at 2000 mg/kg, IG measured for 14 days; type: organism-based; conditions: in vivo, po, 336 h, time 14 day
How it was run: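 Male Balb/C mice, 5–6 weeks old and 19–21 g, were deprived of food and water for 1.5–2 h. They were given a single intragastric 2000 mg/kg dose at 0.5 ml/20 g, prepared just before use. Controls received 0.5 ml of 1% starch gel intragastrically. There were 5 mice per group, observed for 14 days for condition and weight; weight was compared by Šídák's multiple comparisons test.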

[14] = Subacute toxicity in BALB/c mouse assessed as reduction in […] level at 25 to 250 mg/kg, IG measured daily for 30 days; type: organism-based; conditions: in vivo, po, 720 h, dose 25-250 mg/kg, time 30 day; how it was run: as §4
[15] = Neurotoxicity in mouse primary neurons assessed as loss of MAP-2 intensity at 0.0001 to 10 uM incubated for 48 hrs by semi-quantitative analysis; conditions: neuron
[16] = target: Voltage-gated inwardly rectifying potassium channel KCNH2 (Homo sapiens, UniProt Q12809); test: Inhibition of hERG by fluorescence polarization assay; type: toxicity
Voltage-gated inwardly rectifying potassium channel KCNH2, sequence (Q12809 whole entry): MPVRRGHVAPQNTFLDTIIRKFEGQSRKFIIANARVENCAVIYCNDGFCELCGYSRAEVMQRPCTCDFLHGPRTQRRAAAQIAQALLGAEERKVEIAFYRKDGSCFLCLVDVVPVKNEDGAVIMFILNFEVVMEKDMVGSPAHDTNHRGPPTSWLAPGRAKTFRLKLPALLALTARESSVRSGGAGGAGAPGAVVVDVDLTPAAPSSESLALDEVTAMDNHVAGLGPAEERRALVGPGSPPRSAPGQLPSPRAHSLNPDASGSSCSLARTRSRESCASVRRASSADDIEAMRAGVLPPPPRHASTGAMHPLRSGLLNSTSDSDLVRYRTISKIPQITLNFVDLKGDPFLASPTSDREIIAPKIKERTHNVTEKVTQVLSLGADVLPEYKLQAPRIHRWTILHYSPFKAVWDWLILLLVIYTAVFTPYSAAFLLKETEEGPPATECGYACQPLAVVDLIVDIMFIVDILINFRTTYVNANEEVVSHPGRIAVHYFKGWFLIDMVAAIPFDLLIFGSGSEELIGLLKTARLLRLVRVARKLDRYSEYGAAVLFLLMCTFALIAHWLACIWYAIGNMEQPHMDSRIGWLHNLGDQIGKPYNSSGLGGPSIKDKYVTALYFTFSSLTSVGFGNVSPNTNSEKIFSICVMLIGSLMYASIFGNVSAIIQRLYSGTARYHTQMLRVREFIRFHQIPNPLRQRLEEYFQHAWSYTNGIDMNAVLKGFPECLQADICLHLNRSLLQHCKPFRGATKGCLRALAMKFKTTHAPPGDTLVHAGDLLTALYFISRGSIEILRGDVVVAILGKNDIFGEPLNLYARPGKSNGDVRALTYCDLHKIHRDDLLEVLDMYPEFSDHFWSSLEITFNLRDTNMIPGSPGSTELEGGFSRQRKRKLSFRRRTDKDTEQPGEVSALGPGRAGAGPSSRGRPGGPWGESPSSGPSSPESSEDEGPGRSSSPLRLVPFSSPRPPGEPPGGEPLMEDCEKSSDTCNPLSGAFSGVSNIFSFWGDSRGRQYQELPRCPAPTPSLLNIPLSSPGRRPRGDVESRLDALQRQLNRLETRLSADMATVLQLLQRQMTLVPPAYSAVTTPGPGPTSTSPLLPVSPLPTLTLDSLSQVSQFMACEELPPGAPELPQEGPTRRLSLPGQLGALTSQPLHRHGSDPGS

[17] = Selectivity ratio of IC50 for antiviral activity against wild type HIV1 IIIB infected in human TZM-bl cells to IC50 for antiviral activity against HIV1 harboring K103N mutant infected in human TZM-bl cells; type: toxicity, cell-based; conditions: human immunodeficiency virus 1; how it was run: as §2
[18] = Subacute toxicity in BALB/c mouse assessed as effect on heart weight at 25 to 250 mg/kg, IG measured daily for 30 days; type: organism-based; conditions: in vivo, po, 720 h, dose 25-250 mg/kg, time 30 day
[19] = Selectivity index, ratio of CC50 for cytotoxicity against human TZM-bl cells assessed as reduction in cell viability by MTS assay to EC50 for antiviral activity against HIV1 harboring A17 mutant infected in human TZM-bl cells; type: toxicity, cell-based; conditions: read-out: Ratio CC50/EC50
[20] = test system: Human immunodeficiency virus 1; test: Antiviral activity against HIV1 harboring K103N mutant infected in human TZM-bl cells; type: functional, organism-based; conditions: Human immunodeficiency virus 1, TZM-bl
How it was run: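 TZM-bl cells (2x10⁵/mL) were infected with mutant virus in the presence of 15 µg/mL DEAE-dextran. A17 (IIIB variant) was grown in H9 cells; the other mutants were NL4-3-based plasmids transfected into 293T cells, then expanded in H9 cells. Compounds were tested at 0.05–500 nM (DMSO constant within an assay) for 48 hr at 37°C. Read-out was luciferase RLU from lysed cells, with at least 6 replicates over multiple days.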

[21] = AUC (0 to 24 hrs) in BALB/c mouse brain at 250 mg/kg, IG measured at 0.5 to 24 hrs by HPLC-MS analysis; type: ADME, organism-based; design: dose 250 mg/kg, time 0.5-24 hrs, route ig; conditions: po; how it was run: as §1

In the case of N#C/C=C/c1ccc2c(S(=O)(=O)n3nc(Nc4ccc(C#N)c(Cl)c4)nc3N)cccc2c1, the Cmax [1] is reported as 40.3 ng/100 mg, the Tmax [2] is reported as 2 h and the “Ratio IC50” value [3] is reported as 5.6. For the same molecule, the Activity [4] was “Non-Toxic”, the Activity [5] was “Non-Toxic” and the Activity [6] was “Non-Toxic”. The Activity [7] was “Non-Toxic”, the t1/2 [8] was 11.5 h and the Ratio [9] was “Not Active”. The Activity [10] was “Toxic”, the Activity [11] was “Non-Toxic” and the Activity [12] was “Non-Toxic”. For the same molecule, the Activity [13] was “Non-Toxic”, the Activity [14] was “Non-Toxic” and the Activity [15] was “Non-Toxic”. For the same molecule, the IC50 [16] was 11.5 µM, the “Ratio IC50” value [17] was 8.9 and the Activity [18] was “Non-Toxic”. It also gave a selectivity ratio [19] of 1200, an IC50 [20] of 0.0059 µM and an AUC(0-t) [21] of 142 µg·h/mL.
